Assay results: paper PMC4969713 (Journal of Alzheimer's Disease, 2016)
Like-named read-outs stand apart in the source and are kept apart here.

Tests used:
[1] = system: male BALB/c mice; test: Elevated Plus-Maze; type: in vivo; conditions: IP, Buspirone 5 mg/kg; for locomotion (total number of arm visits): M1 5 or 20 mg/kg, M2 1 and 5 mg/kg; for anxiolytic effect (open/closed arm time and visits, defecations): M2 0.05, 0.5, 1.0, 5.0 mg/kg
Outline: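 Elevated plus-maze in mice. Read-outs were open/closed arm time ratio, open/closed visit ratio, defecations and total visits. Each treated group was compared with the placebo group by Student t-test.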

[2] = system: male SHK mice; test: Apomorphine-induced disruption of pre-pulse inhibition; type: in vivo; conditions: IP; apomorphine 20 mg/kg; Haloperidol 1 mg/kg
Outline: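 Male SHK mice received apomorphine as the pro-psychotic agent to disrupt pre-pulse inhibition. Groups: untreated control, apomorphine alone, haloperidol 1 mg/kg as positive control, and test compound at several doses. Groups were compared with the apomorphine-only group by Student test.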

[3] = system: male BALB/c mice; test: Elevated Platform test; type: in vivo; conditions: IP; Lorazepam 0.05 mg/kg, AVN-101 0.2 mg/kg; initial 2 min
[4] = system: BALB/c mice; test: Open Field test; type: in vivo; conditions: IP; Lorazepam 0.05 mg/kg, AVN-101 0.2 mg/kg
Outline: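 Male BALB/c mice received lorazepam 30 min or test compound 5 min before testing; controls received saline, with at least 8 per group. Time in the central zone was recorded during a 10-min exploration. Comparison with the control group used ANOVA with Fisher LSD.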

[5] = target: T1, 5-HT7 receptor (Homo sapiens, UniProt P34969); conditions: cited from earlier work
T1 sequence (P34969 whole entry): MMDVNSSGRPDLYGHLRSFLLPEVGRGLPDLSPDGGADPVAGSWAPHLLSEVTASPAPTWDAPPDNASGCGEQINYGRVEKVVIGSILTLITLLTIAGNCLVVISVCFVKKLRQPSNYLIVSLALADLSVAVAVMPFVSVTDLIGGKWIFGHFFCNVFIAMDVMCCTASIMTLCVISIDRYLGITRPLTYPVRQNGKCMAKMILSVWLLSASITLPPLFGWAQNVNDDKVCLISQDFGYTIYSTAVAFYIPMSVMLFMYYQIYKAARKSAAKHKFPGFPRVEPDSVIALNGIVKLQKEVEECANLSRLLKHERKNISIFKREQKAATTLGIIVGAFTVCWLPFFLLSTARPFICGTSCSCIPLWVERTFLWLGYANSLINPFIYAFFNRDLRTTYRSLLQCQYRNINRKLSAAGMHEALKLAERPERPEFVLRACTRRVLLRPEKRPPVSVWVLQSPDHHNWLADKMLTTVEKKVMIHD

[6] = target: T2, 5-HT2A receptor (Homo sapiens, UniProt P28223); conditions: cited from earlier work
T2 sequence (P28223 whole entry): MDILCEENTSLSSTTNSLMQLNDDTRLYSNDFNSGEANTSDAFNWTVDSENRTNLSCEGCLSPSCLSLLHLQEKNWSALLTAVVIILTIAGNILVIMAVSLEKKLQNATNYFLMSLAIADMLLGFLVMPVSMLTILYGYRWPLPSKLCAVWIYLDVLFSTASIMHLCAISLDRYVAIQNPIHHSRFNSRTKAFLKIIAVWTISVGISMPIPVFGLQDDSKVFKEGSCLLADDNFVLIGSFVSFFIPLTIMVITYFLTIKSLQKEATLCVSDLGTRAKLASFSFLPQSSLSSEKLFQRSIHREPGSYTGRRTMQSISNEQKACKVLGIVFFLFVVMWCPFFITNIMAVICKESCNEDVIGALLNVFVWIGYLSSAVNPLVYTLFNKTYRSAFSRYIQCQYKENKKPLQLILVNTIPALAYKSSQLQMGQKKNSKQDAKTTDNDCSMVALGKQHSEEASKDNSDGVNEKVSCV

[7] = target: T3, 5-HT2C receptor (Homo sapiens, UniProt P28335); conditions: cited from earlier work
T3 sequence (P28335 33-458): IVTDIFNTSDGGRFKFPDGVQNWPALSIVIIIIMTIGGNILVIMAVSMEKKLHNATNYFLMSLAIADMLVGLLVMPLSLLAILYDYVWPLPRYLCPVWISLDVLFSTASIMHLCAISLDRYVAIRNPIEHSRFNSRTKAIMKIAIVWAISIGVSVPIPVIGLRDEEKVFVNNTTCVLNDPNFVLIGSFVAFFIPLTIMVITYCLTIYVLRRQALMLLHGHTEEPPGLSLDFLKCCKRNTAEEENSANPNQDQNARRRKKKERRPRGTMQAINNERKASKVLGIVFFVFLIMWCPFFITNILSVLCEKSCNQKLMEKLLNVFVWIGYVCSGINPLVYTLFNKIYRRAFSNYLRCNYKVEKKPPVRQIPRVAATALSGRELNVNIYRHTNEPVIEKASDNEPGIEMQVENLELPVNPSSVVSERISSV

[8] = target: 5-HT2B receptor (Homo sapiens, UniProt P41595); conditions: cited from earlier work
Sequence of 5-HT2B receptor (P41595 whole entry): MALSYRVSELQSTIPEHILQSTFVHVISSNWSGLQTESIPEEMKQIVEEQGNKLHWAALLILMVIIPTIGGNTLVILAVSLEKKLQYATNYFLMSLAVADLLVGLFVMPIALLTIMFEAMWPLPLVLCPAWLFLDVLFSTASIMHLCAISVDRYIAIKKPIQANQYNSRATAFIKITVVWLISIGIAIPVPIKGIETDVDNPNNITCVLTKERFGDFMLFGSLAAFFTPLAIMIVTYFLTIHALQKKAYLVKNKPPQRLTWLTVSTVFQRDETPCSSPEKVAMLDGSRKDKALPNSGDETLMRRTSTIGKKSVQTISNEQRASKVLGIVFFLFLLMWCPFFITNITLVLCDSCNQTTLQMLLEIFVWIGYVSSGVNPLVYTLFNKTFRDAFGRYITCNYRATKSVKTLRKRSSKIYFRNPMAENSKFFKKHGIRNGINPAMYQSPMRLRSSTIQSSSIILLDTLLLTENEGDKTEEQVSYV

[9] = target: 5-HT1A receptor (Homo sapiens, UniProt P08908); conditions: Table 2; cited from earlier work
Sequence of 5-HT1A receptor (P08908 whole entry): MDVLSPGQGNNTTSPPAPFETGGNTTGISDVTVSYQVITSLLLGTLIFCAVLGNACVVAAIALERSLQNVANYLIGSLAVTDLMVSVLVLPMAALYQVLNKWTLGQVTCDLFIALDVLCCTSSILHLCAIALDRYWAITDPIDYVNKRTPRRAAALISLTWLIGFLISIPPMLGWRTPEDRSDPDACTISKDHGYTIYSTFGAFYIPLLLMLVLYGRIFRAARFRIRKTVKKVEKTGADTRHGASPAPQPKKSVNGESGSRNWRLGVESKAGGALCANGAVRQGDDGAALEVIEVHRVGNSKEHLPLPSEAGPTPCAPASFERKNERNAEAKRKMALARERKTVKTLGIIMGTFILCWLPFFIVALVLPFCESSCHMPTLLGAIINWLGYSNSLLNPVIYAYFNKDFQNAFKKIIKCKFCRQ

[10] = target: 5-HT1B receptor; conditions: cited from earlier work
[11] = target: T1, 5-HT7 receptor; test: Radioligand binding competition, 5-HT7
[12] = target: 5-HT6 receptor (Homo sapiens, UniProt P50406); test: Radioligand binding competition, 5-HT6
[13] = target: T2, 5-HT2A receptor; test: Radioligand binding competition, 5-HT2A
[14] = target: T3, 5-HT2C receptor; test: Radioligand binding competition, 5-HT2C
[15] = target: histamine H1 receptor (Homo sapiens, UniProt P35367); test: Radioligand binding competition, histamine H1
Sequence of histamine H1 receptor (P35367 whole entry, species assumed): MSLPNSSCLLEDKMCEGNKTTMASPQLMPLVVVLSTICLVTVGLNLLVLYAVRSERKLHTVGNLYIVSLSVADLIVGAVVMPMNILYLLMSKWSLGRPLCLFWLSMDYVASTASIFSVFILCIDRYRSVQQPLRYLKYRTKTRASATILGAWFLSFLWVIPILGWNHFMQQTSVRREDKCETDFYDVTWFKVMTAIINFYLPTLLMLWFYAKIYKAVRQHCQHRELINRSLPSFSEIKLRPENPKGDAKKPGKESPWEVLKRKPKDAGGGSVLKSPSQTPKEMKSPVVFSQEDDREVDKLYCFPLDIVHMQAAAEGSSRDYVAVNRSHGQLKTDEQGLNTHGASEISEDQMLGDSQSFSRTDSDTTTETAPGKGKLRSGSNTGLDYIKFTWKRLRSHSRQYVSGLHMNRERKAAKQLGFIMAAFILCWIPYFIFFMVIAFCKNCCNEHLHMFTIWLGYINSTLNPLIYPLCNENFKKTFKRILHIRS

[16] = target: histamine H2 receptor (Homo sapiens, UniProt P25021); test: Radioligand binding competition, histamine H2
Sequence of histamine H2 receptor (P25021 whole entry): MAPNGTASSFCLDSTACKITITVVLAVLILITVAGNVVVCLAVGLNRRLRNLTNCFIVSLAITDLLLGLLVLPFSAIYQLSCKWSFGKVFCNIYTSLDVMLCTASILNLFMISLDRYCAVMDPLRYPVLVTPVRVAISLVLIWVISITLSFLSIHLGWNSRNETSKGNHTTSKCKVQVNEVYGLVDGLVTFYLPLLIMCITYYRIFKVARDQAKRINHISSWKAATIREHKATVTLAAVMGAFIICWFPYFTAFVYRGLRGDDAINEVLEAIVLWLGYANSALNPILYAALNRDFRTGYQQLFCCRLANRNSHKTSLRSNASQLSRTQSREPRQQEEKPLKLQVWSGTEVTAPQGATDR

[17] = target: Adrenergic α2A (Homo sapiens, UniProt P08913); test: Radioligand competition, adrenergic α2A; type: binding
[18] = target: Adrenergic α1A (Homo sapiens, UniProt P35348); test: Radioligand competition, adrenergic α1A; type: binding
[19] = target: 5-HT3 receptor (Homo sapiens, UniProt P46098); test: Target panel binding, 5-HT3
Sequence of 5-HT3 receptor (P46098 24-478): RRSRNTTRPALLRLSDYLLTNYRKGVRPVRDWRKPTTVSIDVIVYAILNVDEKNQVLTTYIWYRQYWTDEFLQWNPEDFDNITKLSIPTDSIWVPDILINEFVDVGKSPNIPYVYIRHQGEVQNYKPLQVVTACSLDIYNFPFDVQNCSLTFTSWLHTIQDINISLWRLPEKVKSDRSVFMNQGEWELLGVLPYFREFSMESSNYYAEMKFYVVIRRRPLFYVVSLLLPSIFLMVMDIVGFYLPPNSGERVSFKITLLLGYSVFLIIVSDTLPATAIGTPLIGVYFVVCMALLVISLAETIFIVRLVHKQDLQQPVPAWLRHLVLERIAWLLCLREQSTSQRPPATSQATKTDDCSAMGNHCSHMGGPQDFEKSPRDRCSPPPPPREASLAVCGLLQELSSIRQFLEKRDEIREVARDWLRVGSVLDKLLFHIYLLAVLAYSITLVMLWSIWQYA

[20] = target: 5-HT4 receptor (Homo sapiens, UniProt Q13639); test: Target panel binding, 5-HT4
Sequence of 5-HT4 receptor (Q13639 whole entry): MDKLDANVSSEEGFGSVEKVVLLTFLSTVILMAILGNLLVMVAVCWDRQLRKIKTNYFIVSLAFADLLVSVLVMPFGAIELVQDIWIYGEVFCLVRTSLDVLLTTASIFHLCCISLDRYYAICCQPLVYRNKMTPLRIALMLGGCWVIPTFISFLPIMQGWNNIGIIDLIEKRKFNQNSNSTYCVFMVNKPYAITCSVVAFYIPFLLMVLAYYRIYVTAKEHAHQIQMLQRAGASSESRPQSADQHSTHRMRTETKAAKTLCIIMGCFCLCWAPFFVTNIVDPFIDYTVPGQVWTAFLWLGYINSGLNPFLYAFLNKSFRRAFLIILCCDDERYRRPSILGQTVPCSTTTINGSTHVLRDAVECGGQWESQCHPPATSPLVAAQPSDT

[21] = Pharmacokinetics in dogs; type: in vivo, dogs (Beagle); conditions: for AUC0 - >∞ / Cmax / T1/2 / Tmax: label = substance analyzed
[22] = Phase I pharmacokinetics, single PO dose; type: in vivo, human; conditions: for AUC0 - >∞ / Cmax / T1/2: label = substance analyzed, Means ± SD
[23] = target: hERG potassium channel (Homo sapiens, UniProt Q12809); test: hERG single cell patch clamp in HEK cells; conditions: potassium currents, patch clamp
Sequence of hERG potassium channel (Q12809 whole entry): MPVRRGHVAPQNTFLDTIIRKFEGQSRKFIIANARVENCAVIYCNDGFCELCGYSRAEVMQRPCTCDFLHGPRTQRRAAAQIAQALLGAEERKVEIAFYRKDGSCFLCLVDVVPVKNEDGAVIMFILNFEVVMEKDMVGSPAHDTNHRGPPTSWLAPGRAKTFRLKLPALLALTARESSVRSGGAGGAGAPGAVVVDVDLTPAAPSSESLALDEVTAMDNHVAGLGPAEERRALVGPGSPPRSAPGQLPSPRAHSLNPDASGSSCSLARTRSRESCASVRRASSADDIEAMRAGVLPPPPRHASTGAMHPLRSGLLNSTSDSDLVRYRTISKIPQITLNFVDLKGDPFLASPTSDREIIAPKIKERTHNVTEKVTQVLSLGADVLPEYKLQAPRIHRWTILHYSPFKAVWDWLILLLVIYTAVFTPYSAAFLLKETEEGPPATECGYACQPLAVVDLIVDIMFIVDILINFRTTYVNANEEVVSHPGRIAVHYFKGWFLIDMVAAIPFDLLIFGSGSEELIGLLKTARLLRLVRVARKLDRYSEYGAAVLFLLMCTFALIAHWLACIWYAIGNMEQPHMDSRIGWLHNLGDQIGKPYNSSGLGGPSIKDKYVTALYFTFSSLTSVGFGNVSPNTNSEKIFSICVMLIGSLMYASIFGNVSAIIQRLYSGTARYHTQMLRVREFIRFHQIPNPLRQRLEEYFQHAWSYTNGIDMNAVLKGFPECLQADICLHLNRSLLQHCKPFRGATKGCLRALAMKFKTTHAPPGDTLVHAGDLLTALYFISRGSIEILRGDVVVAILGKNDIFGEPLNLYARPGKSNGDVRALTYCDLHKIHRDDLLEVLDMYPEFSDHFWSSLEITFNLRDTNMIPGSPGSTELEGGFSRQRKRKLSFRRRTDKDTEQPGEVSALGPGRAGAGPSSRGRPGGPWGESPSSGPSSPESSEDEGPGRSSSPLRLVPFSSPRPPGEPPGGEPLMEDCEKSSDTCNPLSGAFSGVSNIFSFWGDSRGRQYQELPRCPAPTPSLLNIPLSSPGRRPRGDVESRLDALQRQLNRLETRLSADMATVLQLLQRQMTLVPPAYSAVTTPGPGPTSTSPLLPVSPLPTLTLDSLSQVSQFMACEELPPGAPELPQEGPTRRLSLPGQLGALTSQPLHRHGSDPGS

[24] = Caco-2 permeability; conditions: human
[25] = system: male BALB/c mice; test: Passive avoidance, scopolamine-induced amnesia, mice; type: in vivo; conditions: highest dose tested, 1 mg/kg
[26] = system: male BALB/c mice; test: Novel object recognition, scopolamine-induced; type: in vivo; conditions: 1.0 mg/kg scopolamine; memantine 10 mg/kg; SB-742457 0.2 or 1.0 mg/kg
Outline: (§1)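 All drugs were dissolved in saline and given IP; control animals received saline vehicle. Each group had at least 8 male BALB/c mice. Read-out was novel object recognition index, reported as mean ± SE.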

[27] = system: male BALB/c mice; test: Novel object recognition, MK-801-induced; type: in vivo; conditions: 0.2 mg/kg MK-801; memantine 10 mg/kg; SB-742457 0.2 or 1.0 mg/kg
Outline: as §1

[28] = system: male BALB/c mice; conditions: acute pre-dosing; cited from earlier work
[29] = system: BALB/c mice; test: Morris water maze, scopolamine-induced amnesia; type: in vivo; conditions: IP; AVN-101 0.2 mg/kg; Tacrine 3 mg/kg; donepezil 1 mg/kg; scopolamine 1.5 mg/kg
Outline: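 Scopolamine-induced amnesia model in male BALB/c mice. Read-out was time spent in the quadrant where the escape platform had been during the two preceding training days, reported as mean ± SE.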

[30] = system: Monkeys (Macaca mulatta); test: Q-T interval, monkeys; type: in vivo; conditions: 15 mg/kg IV
[31] = system: femur bone marrow cells; test: Chromosomal aberrations in femur bone marrow cells; type: in vivo, mice; conditions: 20 mg/kg PO single dose, males
Outline: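 Mice 8–12 weeks old, male and female, were dosed orally with test compound or cyclophosphamide 20 mg/kg. Schedule was single dose with kill at 24 h, or qd for 5 days with kill 6 h after the last dose. Colchicine 4 mg/kg was given orally 2.5 h before decapitation. Femur marrow was put into 0.55% KCl at 37°C for 15 min, then spun. Scoring covered 100 metaphases per animal (500 per group), expressed as % aberrant cells.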

[32] = system: BALB/c mice; test: Passive avoidance, MK-801-induced amnesia, mice; type: in vivo; conditions: IP

O=C1CC2(CCCC2)CC(=O)N1CCCCN1CCN(c2ncccn2)CC1 [Buspirone, reference compound]
locomotion (total number of arm visits) [1]: had no effect on total number of arm visits | anxiolytic effect (open/closed arm time and visits, defecations) [1]: clear anxiolytic effects

O=C(CCCN1CCC(O)(c2ccc(Cl)cc2)CC1)c1ccc(F)cc1 [Haloperidol, reference compound]
effect on apomorphine-induced disruption of PPI [2]: able to prevent

O=C1Nc2ccc(Cl)cc2C(c2ccccc2Cl)=NC1O (centres unmarked) [Lorazepam, reference compound]
duration of freezing behavior [3]: significantly reduced duration of the freezing behavior | time spent in the central area [4]: significant anxiolytic effect

Fc1ccc2c(CCNCc3cccc(OCC(F)(F)C(F)F)c3)c[nH]c2c1 [Lu AE58054]
Ki ([5]; Table 2): > 10 µM | binding affinity [5]: very low, if any | Ki ([6]; Table 2): 83 nM | Ki ([7]; Table 2): 250 nM | Ki ([8]; Table 2): > 4.1 µM | Ki [9]: 2300 nM | Ki ([10]; Table 2): > 10 µM

Cc1ccc2c(c1)c1c(n2CC(O)c2ccccc2)CCN(C)C1 (centres unmarked) [M1, 2-(2,8-dimethyl-1,2,3,4-tetrahydro-pyrido[[4,3-b]]indol-5-yl)-1-phenyl-ethan-ol]
Ki [11]: 7.72 nM | lower affinity compared to AVN-101 [12]: 4 fold | lower affinity compared to AVN-101 [13]: 2 fold | lower affinity compared to AVN-101 [14]: 7 fold | Ki [15]: ~48 nM | lower affinity compared to AVN-101 [15]: 83 fold | lower affinity compared to AVN-101 [16]: 9 fold | lower affinity compared to AVN-101 [17]: 3 fold | affinity compared to AVN-101 [18]: practically same affinity | interaction [19]: Neither AVN-101 nor its metabolites, M1 and M2, seem to interact | interaction [20]: Neither AVN-101 nor its metabolites, M1 and M2, seem to interact | Fabs ([21]; M1 PO 5 mg/kg vs IV 1 mg/kg): 8.4% | AUC0 - >∞ ([21]; after AVN-101 IV 2 mg/kg): 264.6 ng·min/mL | Cmax ([21]; after AVN-101 IV 2 mg/kg): 5.7 ng/mL | T1/2 ([21]; after AVN-101 IV 2 mg/kg): 51.4 min | Tmax ([21]; after AVN-101 IV 2 mg/kg): 5 min | AUC0 - >∞ ([21]; after AVN-101 PO 10 mg/kg): 8,995 min×ng/mL | Cmax ([21]; after AVN-101 PO 10 mg/kg): 30.1 ng/mL | T1/2 ([21]; after AVN-101 PO 10 mg/kg): 154.9 min | Tmax ([21]; after AVN-101 PO 10 mg/kg): 60 min | AUC0 - >∞ ([21]; after M1 IV 1 mg/kg): 25,894 min×ng/mL | Cmax ([21]; after M1 IV 1 mg/kg): 4,550 ng/mL | T1/2 ([21]; after M1 IV 1 mg/kg): 57.5 min | Tmax ([21]; after M1 IV 1 mg/kg): 1 min | AUC0 - >∞ ([21]; after M1 PO 5 mg/kg): 10,828 min×ng/mL | Cmax ([21]; after M1 PO 5 mg/kg): 43 ng/mL | T1/2 ([21]; after M1 PO 5 mg/kg): 138.5 min | Tmax ([21]; after M1 PO 5 mg/kg): 120 min | locomotion (total number of arm visits) [1]: some reduction in mice locomotor activity | anxiolytic effect (open/closed arm time and visits, defecations) [1]: clear anxiolytic effects | AUC0 - >∞ ([22]; AVN-101 PO 2 mg): 220 ± 116 pg·h/mL | Cmax ([22]; AVN-101 PO 2 mg): 56.1 ± 18.2 pg/mL | T1/2 ([22]; AVN-101 PO 2 mg): 2.49 ± 1.2 h | AUC0 - >∞ ([22]; AVN-101 PO 4 mg): 555 ± 297 pg·h/mL | Cmax ([22]; AVN-101 PO 4 mg): 112 ± 38.1 pg/mL | T1/2 ([22]; AVN-101 PO 4 mg): 2.48 ± 1.27 h | AUC0 - >∞ ([22]; AVN-101 PO 10 mg): 1410 ± 688 pg·h/mL | Cmax ([22]; AVN-101 PO 10 mg): 292 ± 176 pg/mL | T1/2 ([22]; AVN-101 PO 10 mg): 2.8 ± 1.71 h | AUC0 - >∞ ([22]; AVN-101 PO 20 mg): 3100 ± 870 pg·h/mL | Cmax ([22]; AVN-101 PO 20 mg): 635 ± 311 pg/mL | T1/2 ([22]; AVN-101 PO 20 mg): 3.85 ± 0.56 h | Tmax ([22]; after PO AVN-101): around 1 h | IC50 [23]: 1630 nM

COC(=O)c1ccccc1-c1c2ccc(=N)cc-2oc2cc(N)ccc12 [Rhodamine123, reference compound]
Papp [24]: 0.6 ± 0.2 ×10⁻⁶ cm/s | Papp B→A [24]: 6.8 ± 0.4 ×10⁻⁶ cm/s

O=S(=O)(c1ccccc1)c1cnc2c(N3CCNCC3)cccc2c1 [SB-742457]
IC50 [11]: 1270 nM | preventative effect [25]: very mild preventative effect | effect on deficit in novel object recognition [26]: not statistically effective | effect on deficit in novel object recognition [27]: not statistically effective | binding inhibition ([5]; at 1μM): ~25% | radioligand displacement ([6]; at 1μM): 91% | radioligand displacement ([7]; at 1μM): 85% | radioligand displacement ([8]; at 1μM): 88% | radioligand displacement ([10]; at 1μM): 86% | effective dose range, scopolamine-induced amnesia passive avoidance [28]: 0.5 to 4.5 mg/kg

Nc1c2c(nc3ccccc13)CCCC2 [Tacrine]
effect on scopolamine-induced amnesia (time in platform quadrant) [29]: significant prevention

CCCCc1oc2ccccc2c1C(=O)c1cc(I)c(OCCN(CC)CC)c(I)c1 [amiodaron, reference compound]
effect on heart rate [30]: no effect on the heart rate

O=P1(N(CCCl)CCCl)NCCCO1 (centres unmarked) [cyclophosphomide, reference compound]
Cells with multiple aberrations [31]: 6.2% | Total altered metaphases (%) [31]: 20.8 ± 1.8% | cells with aberration, Double fragment [31]: 0.4% | cells with aberration, Single fragment [31]: 19.8% | cells with aberration, exchanges [31]: 1.0% | cells with aberration, gaps [31]: 0.2%

COc1cc2c(cc1OC)C(=O)C(CC1CCN(Cc3ccccc3)CC1)C2 (centres unmarked) [donepezil]
effect on scopolamine-induced amnesia (time in platform quadrant) [29]: not as effective

CC12CC3CC(C)(C1)CC(N)(C3)C2 [memantine]
effect on MK-801-induced amnesia [32]: not active | effect on deficit in novel object recognition [26]: not statistically effective | effect on deficit in novel object recognition [27]: not statistically effective
